Data taken from ChEMBL document CHEMBL3627611, “Carbonic anhydrase inhibitors: Design, synthesis, kinetic, docking and molecular dynamics analysis of novel glycine and phenylalanine sulfonamide derivatives” (Bioorg Med Chem, 2015).
pKi: −log10 of the molar value. Active and inactive are the calls of the source. The calls are words filed in the database; no cut-off is given here.

Key:
[1] = molecular target: T1, Carbonic anhydrase 1 (Homo sapiens, UniProt P00915); assay: Competitive inhibition of cytosolic carbonic anhydrase 1 esterase activity isolated from human erythrocytes in presence of 4-nitrophenylacetate
How it was run: (§1)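 Esterase activity followed at 348 nm as 4-nitrophenylacetate (3 mM stock) converts to 4-nitrophenylate, 3 min at 25 °C, in 0.05 M Tris–SO4 pH 7.4. Blank without enzyme; uninhibited control = 100%. Several inhibitor concentrations, each in triplicate; KI from activity-versus-[inhibitor] plots via Cheng–Prusoff.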
Target sequence in this assay (P00915 2-261 limits assumed): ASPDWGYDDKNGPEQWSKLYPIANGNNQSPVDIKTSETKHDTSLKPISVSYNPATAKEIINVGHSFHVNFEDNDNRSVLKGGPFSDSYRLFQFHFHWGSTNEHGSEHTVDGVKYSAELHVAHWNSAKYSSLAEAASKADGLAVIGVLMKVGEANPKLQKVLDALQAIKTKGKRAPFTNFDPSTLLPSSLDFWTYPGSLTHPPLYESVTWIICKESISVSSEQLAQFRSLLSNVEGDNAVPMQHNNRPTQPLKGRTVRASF

[2] = molecular target: T1, Carbonic anhydrase 1; assay: Inhibition of cytosolic carbonic anhydrase 1 esterase activity isolated from human erythrocytes using 4-nitrophenylacetate as substrate measured over 3 mins by spectrophotometric analysis; how it was run: as §1
Target sequence in this assay (P00915 whole entry): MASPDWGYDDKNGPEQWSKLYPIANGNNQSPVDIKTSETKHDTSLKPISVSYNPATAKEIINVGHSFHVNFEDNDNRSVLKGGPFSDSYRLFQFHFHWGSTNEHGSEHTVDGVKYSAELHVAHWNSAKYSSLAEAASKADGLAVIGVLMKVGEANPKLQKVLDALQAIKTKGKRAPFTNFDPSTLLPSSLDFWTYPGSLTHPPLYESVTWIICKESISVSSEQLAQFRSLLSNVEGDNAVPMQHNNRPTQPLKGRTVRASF

[3] = molecular target: Carbonic anhydrase 2 (Homo sapiens, UniProt P00918); assay: Inhibition of cytosolic carbonic anhydrase 2 esterase activity isolated from human erythrocytes using 4-nitrophenylacetate as substrate measured over 3 mins by spectrophotometric analysis

Row | Compound | inhibition [1] | pKi [2] | pKi [3]
1 | Cc1ccc(S(=O)(=O)N[C@@H](Cc2ccccc2)C(=O)N2CCCCC2)cc1 | Active | 4.00 | 
2 | Cc1ccc(S(=O)(=O)NCC(=O)OCc2ccccc2)cc1 | Active | 4.53 | 
3 | Cc1ccc(S(=O)(=O)NCC(=O)O)cc1 | Active | 3.92 | 3.84
4 | Cc1ccc(S(=O)(=O)N[C@@H](Cc2ccccc2)C(=O)OCc2ccccc2)cc1 | Active | 4.83 | 
5 | Cc1ccc(S(=O)(=O)NCC(=O)N2CCCCC2)cc1 |  |  | 4.71
6 | Cc1ccc(S(=O)(=O)N[C@@H](Cc2ccccc2)C(=O)O)cc1 | Active | 3.50 | 3.98
7 | COC(=O)CNS(=O)(=O)c1ccc(C)cc1 | Active | 3.98 | 4.25
8 | COC(=O)[C@H](Cc1ccccc1)NS(=O)(=O)c1ccc(C)cc1 | Active | 4.20 | 
